Data: ChEMBL document CHEMBL1129380, “Synthesis, activity, and molecular modeling of a new series of tricyclic pyridazinones as selective aldose reductase inhibitors” (J Med Chem, 1996)

Tests used:
[1] = target: Aldo-keto reductase family 1 member B1 (Bos taurus) (UniProt P16116); assay: (§1) Evaluated for inhibition of Aldose reductase 2
How it was run: (§2)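 Calf lens ALR2, partially purified by DE-52 (6.5 mU/mg), at 3.5 mU/mL. Assay at 37 °C with 4.7 mM D,L-glyceraldehyde and 0.11 mM NADPH in 0.25 M sodium phosphate, pH 6.8, with 0.38 M ammonium sulfate. Inhibitor in DMSO (1% final). A340 decrease corrected by a no-substrate blank.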

[2] = organism: Bos taurus; assay: Inhibition of Aldehyde reductase 1; design: concentration or dose not given beside the values; details: concentration not given here
How it was run: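 Partially purified bovine kidney ALR1 (ammonium sulfate fractionation plus DEAE-52 batch step, 11.3 mU/mg), at 3.5 mU/mL. Assay at 37 °C with 20 mM D-glucuronate and 0.12 mM NADPH in 0.1 M sodium phosphate, pH 7.2. Inhibitor added in DMSO, kept at 1%. NADPH oxidation read at 340 nm against a substrate-free blank. IC50 from the log dose–inhibition curve, duplicates.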

[3] = target: Aldo-keto reductase family 1 member B1 (Bos taurus, UniProt P16116); assay: as §1; how it was run: as §2
[4] = target: Sorbitol dehydrogenase (Ovis aries) (UniProt P07846); assay: Inhibition of sorbitol dehydrogenase from sheep liver (40 U/mg of protein)
[5] = target: Sorbitol dehydrogenase (Ovis aries) (UniProt P07846); assay: as above; details: concentration not given here
[6] = target: T1, Glutathione reductase, mitochondrial (Homo sapiens) (UniProt P00390); assay: (§3) Inhibition of glutathione reductase; details: Saccharomyces cerevisiae; concentration not given here
T1 sequence (whole entry): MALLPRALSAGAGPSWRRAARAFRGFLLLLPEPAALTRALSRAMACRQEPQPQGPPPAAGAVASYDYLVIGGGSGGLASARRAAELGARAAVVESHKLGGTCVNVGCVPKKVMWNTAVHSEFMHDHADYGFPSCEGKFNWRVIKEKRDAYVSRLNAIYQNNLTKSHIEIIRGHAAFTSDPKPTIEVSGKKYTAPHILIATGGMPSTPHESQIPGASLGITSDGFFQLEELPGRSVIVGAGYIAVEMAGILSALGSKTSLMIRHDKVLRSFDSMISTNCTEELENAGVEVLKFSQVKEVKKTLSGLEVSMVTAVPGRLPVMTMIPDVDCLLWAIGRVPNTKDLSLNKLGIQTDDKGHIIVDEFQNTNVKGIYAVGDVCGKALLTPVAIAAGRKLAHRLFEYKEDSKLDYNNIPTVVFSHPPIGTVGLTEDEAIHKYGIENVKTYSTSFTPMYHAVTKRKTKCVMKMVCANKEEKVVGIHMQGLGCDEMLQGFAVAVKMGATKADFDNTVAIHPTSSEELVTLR

[7] = target: T2, Glutathione reductase, mitochondrial (Homo sapiens, UniProt P00390); assay: as §3; design: species or system Saccharomyces cerevisiae
T2 sequence (P00390 whole entry): T1 sequence (whole entry)

[8] = target: T1, Glutathione reductase, mitochondrial (Homo sapiens); assay: Inhibition of glutathione reductase at 149 uM; details: Saccharomyces cerevisiae
[9] = target: T1, Glutathione reductase, mitochondrial (Homo sapiens); assay: Inhibition of glutathione reductase at 138 uM; details: Saccharomyces cerevisiae

Sorbitol dehydrogenase (Ovis aries), sequence (P07846 whole entry, looked up): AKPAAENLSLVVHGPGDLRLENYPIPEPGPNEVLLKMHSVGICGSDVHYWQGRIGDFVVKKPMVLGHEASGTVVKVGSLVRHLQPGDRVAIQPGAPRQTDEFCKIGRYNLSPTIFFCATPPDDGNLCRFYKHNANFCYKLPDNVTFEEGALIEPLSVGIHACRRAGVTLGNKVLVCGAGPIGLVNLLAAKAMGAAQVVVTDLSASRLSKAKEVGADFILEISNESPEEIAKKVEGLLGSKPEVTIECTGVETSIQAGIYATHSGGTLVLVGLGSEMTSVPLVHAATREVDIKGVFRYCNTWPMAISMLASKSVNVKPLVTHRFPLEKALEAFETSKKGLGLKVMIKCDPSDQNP

inhibition [2] [%]	IC50 [3] [µM]	IC50 [4]	Structure (SMILES)	also measured
10.3			O=C(O)Cn1nc2c(c(C(=O)O)c1=O)CCCc1ccccc1-2	inhibition [1]: 12.1%
11.3	114	No inhibition	COc1cc2c(cc1OC)-c1nn(CC(=O)O)c(=O)cc1CC2	
			COc1ccc2c(C(=S)N(C)CC(=O)O)cccc2c1C(F)(F)F [TOLRESTAT]	inhibition [5]: 16.4%
8.3		No inhibition	O=C(O)c1c(O)nnc2c1CCc1ccccc1-2	inhibition [1]: 9.9%
8	162	No inhibition	COc1cc2c(cc1OC)-c1nn(CCC(=O)O)c(=O)cc1CC2	
32.7	133	No inhibition	O=C(O)CCn1nc2c(cc1=O)CCc1ccccc1-2	
		No inhibition	O=C(O)Cn1nc2c(c(C(=O)O)c1=O)Cc1ccccc1-2	inhibition [1]: 32.4%; inhibition [6]: 22.3%
	11.4	No inhibition	O=C(O)CCCn1nc2c(cc1=O)CCc1ccccc1-2	
	6.44	No inhibition	Cc1cc(C)c2c(c1)-c1nn(CC(=O)O)c(=O)cc1CC2	
		No inhibition	O=C(O)Cn1nc2c(cc1=O)Cc1ccccc1-2	inhibition [1]: 35.8%; inhibition [6]: 9.4%
10.1	7.56	No inhibition	COc1cc2c(cc1OC)-c1nn(CCCC(=O)O)c(=O)cc1CC2	
	51.5	No inhibition	Cc1cc(C)c2c(c1)-c1nn(CCC(=O)O)c(=O)cc1CC2	
15.1	76.2	No inhibition	O=C(O)Cn1nc2c(cc1=O)CCCc1ccccc1-2	
			O=C(O)c1c2c(n[nH]c1=O)-c1ccccc1CC2	Inhibition [7]: 18.9%
		No inhibition	O=C1NC(=O)[C@@]2(CCOc3ccc(F)cc32)N1 [SORBINIL]	
22.1	17.4	No inhibition	Cc1cc(C)c2c(c1)-c1nn(CCCC(=O)O)c(=O)cc1CC2	
44.1	26.4	No inhibition	COc1cc2c(cc1OC)-c1nn(CC(=O)O)c(=O)cc1C2	inhibition [8]: 11.2%
0		No inhibition	O=C(O)c1c(O)nnc2c1Cc1ccccc1-2	inhibition [1]: 5.3%; Inhibition [7]: 12.3%
	12.6	No inhibition	O=C(O)Cn1nc2c(cc1=O)CCc1ccccc1-2	inhibition [9]: 4.2%
	33	No inhibition	O=C(O)Cn1nc2c(c(C(=O)O)c1=O)CCc1ccccc1-2	inhibition [6]: 23.7%
6.8			O=C(O)c1c2c(n[nH]c1=O)-c1ccccc1CCC2	inhibition [1]: 13.2%
21.8	63.5		Cc1cc(C)c2c(c1)C1=NN(CC(=O)O)C(=O)CC1CC2 (stereo unspecified)	
